EC50 and IC50 data for 15 compounds are collected here from ChEMBL document CHEMBL4270668, “Design, Synthesis, Molecular Dynamics Simulation, and Functional Evaluation of a Novel Series of 26RFa Peptide Analogues Containing a Mono- or Polyalkyl Guanidino Arginine Derivative” (J Med Chem, 2018).

Starred links: 1 amine or outer side, 2 acyl side, 3 side chain; linkers in the order of their positions; H or OH if unused. Non-standard residues stand in square brackets, D forms with d. Residues, ends and D or L forms follow the SMILES beside them. X11 = CC(C)CNC(=N)NCCCC[C@H](N[*:1])C(=O)[*:2]; X2 = CCN(C)C(=N)NCCCC[C@H](N[*:1])C(=O)[*:2]; X8 = CCN(CC)C(=N)NCCC[C@H](N[*:1])C(=O)[*:2]; X12 = CCCNC(=N)NCCCC[C@H](N[*:1])C(=O)[*:2]; X3 = CN(C)C(=N)NCCCC[C@H](N[*:1])C(=O)[*:2]; X5 = CCN(CC)C(=N)NCC[C@H](N[*:1])C(=O)[*:2]; X6 = N=C(NCCC[C@H](N[*:1])C(=O)[*:2])N1CCC1; X7 = CCN(C)C(=N)NCC[C@H](N[*:1])C(=O)[*:2]; X9 = N=C(NCC[C@H](N[*:1])C(=O)[*:2])N1CCC1; X10 = CNC(=N)NCCCC[C@H](N[*:1])C(=O)[*:2]; Arg(ω-nPr) = CCCNC(=N)NCCC[C@H](N)C(=O)O; Arg(Me2s) = CN=C(NC)NCCC[C@H](N)C(=O)O; X4 = CNC(=N)NCC[C@H](N[*:1])C(=O)[*:2]; Arg(Et) = CCNC(=N)NCCC[C@H](N)C(=O)O; Agb = N=C(N)NCC[C@H](N)C(=O)O

In assay [1] the target is T1, Pyroglutamylated RF-amide peptide receptor (Homo sapiens, UniProt Q96P65).
T1 sequence (Q96P65 whole entry): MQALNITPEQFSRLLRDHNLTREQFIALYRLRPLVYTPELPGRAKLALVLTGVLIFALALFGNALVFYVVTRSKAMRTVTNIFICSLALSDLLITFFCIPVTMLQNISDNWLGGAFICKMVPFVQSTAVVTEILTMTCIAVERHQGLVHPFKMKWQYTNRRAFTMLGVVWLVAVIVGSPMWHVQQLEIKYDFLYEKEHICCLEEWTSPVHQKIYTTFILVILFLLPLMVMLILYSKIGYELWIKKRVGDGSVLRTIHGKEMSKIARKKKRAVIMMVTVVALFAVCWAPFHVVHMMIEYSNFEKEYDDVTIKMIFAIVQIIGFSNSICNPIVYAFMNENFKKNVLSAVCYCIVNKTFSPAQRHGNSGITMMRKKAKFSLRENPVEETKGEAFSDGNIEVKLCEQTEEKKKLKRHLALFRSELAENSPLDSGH
Kind of assay: Agonist activity at human QRFPR expressed in CHO cells co-expressing Galpha16 assessed as increase Ca2+ mobilization after 3 mins by Fluo-4 AM-based scanning fluorometery. Format: functional, cell-based. Put shortly: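 CHO-Gα16 cells stably expressing human QRFPR, seeded at 40,000 cells/well 24 h ahead. Loaded 1 h with 2 µM Fluo-4 AM plus 0.01% pluronic acid, washed, then 30 min in HBSS with 2.5 mM probenecid and 5 mM HEPES. Compounds added at final 10^-11 to 10^-5 M; fluorescence recorded 3 min on a scanning fluorometer. EC50 from sigmoidal variable-slope fits, ≥3 experiments in triplicate.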
On the technique in general: A change in cytosolic calcium serves as a functional read-out for many receptors and channels.

Assay [2] deals with T1, Pyroglutamylated RF-amide peptide receptor. The assay can be described thus: Antagonist activity at human QRFPR expressed in CHO cells co-expressing Galpha16 assessed as inhibition of 26RFa-induced Ca2+ mobilization preincubated for 15 mins followed by agonist addition measured after 3 mins by Fluo-4 AM-based scanning fluorometery. It is filed as functional, cell-based. The gist of the method:
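CHO-Gα16-hQRFPR cells loaded 1 h with 2 µM Fluo-4 AM, then incubated 15 min with graded compound. A 10^-7 M final 26RFa pulse was given during recording. Background subtracted, baseline normalized to 100%, peak fluorescence taken per concentration. IC50 from sigmoidal variable-slope fits, ≥3 experiments in triplicate. Maximal effect at 10^-4 M expressed as % inhibition of the 26RFa (10^-7 M) response.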

Turning to `N=C(N)NCC[C@H](NC(=O)[C@H](Cc1ccccc1)NC(=O)[C@H](CO)NC(=O)[C@H](Cc1ccccc1)NC(=O)CNC(=O)CN)C(=O)N[C@@H](Cc1ccccc1)C(N)=O` (H-GGFSF[Agb]F-NH2), the EC50 in assay [1] is more than 100 µM. In addition, the IC50 in assay [2] was more than 100 µM.
Regarding `CCNC(=N)NCCC[C@H](NC(=O)[C@H](Cc1ccccc1)NC(=O)[C@H](CO)NC(=O)[C@H](Cc1ccccc1)NC(=O)CNC(=O)CN)C(=O)N[C@@H](Cc1ccccc1)C(N)=O` (H-GGFSF[Arg(Et)]F-NH2), in assay [1], the EC50 turned out to be 1.37 µM.
Take `C/N=C(/NC)NCCC[C@H](NC(=O)[C@H](Cc1ccccc1)NC(=O)[C@H](CO)NC(=O)[C@H](Cc1ccccc1)NC(=O)CNC(=O)CN)C(=O)N[C@@H](Cc1ccccc1)C(N)=O` (H-GGFSF[Arg(Me2s)]F-NH2): the EC50 in assay [1] was more than 100 µM. In addition, the IC50 in assay [2] is more than 100 µM.
Turning to `CCCNC(=N)NCCC[C@H](NC(=O)[C@H](Cc1ccccc1)NC(=O)[C@H](CO)NC(=O)[C@H](Cc1ccccc1)NC(=O)CNC(=O)CN)C(=O)N[C@@H](Cc1ccccc1)C(N)=O` (H-GGFSF[Arg(ω-nPr)]F-NH2), the EC50 in assay [1] came to 1.4 µM.
As for `CCN(C)C(=N)NCCCC[C@H](NC(=O)[C@H](Cc1ccccc1)NC(=O)[C@H](CO)NC(=O)[C@H](Cc1ccccc1)NC(=O)CNC(=O)CN)C(=O)N[C@@H](Cc1ccccc1)C(N)=O` (H-GGFSF[X2]F-NH2), the EC50 in assay [1] was more than 100 µM. In assay [2], the IC50 was more than 100 µM.
On to `CN(C)C(=N)NCCCC[C@H](NC(=O)[C@H](Cc1ccccc1)NC(=O)[C@H](CO)NC(=O)[C@H](Cc1ccccc1)NC(=O)CNC(=O)CN)C(=O)N[C@@H](Cc1ccccc1)C(N)=O` (H-GGFSF[X3]F-NH2), for which the EC50 in assay [1] is more than 100 µM. The IC50 in assay [2] was more than 100 µM.
Regarding `CNC(=N)NCC[C@H](NC(=O)[C@H](Cc1ccccc1)NC(=O)[C@H](CO)NC(=O)[C@H](Cc1ccccc1)NC(=O)CNC(=O)CN)C(=O)N[C@@H](Cc1ccccc1)C(N)=O` (H-GGFSF[X4]F-NH2), the EC50 in assay [1] is more than 100 µM. The IC50 in assay [2] is more than 100 µM.
`CCN(CC)C(=N)NCC[C@H](NC(=O)[C@H](Cc1ccccc1)NC(=O)[C@H](CO)NC(=O)[C@H](Cc1ccccc1)NC(=O)CNC(=O)CN)C(=O)N[C@@H](Cc1ccccc1)C(N)=O` (H-GGFSF[X5]F-NH2): the EC50 in assay [1] is more than 100 µM. Also, the IC50 in assay [2] was more than 100 µM.
Consider `N=C(NCCC[C@H](NC(=O)[C@H](Cc1ccccc1)NC(=O)[C@H](CO)NC(=O)[C@H](Cc1ccccc1)NC(=O)CNC(=O)CN)C(=O)N[C@@H](Cc1ccccc1)C(N)=O)N1CCC1` (H-GGFSF[X6]F-NH2), for which, in assay [1], the EC50 was more than 100 µM. Further, the IC50 in assay [2] was more than 100 µM.
`CCN(C)C(=N)NCC[C@H](NC(=O)[C@H](Cc1ccccc1)NC(=O)[C@H](CO)NC(=O)[C@H](Cc1ccccc1)NC(=O)CNC(=O)CN)C(=O)N[C@@H](Cc1ccccc1)C(N)=O` (H-GGFSF[X7]F-NH2): in assay [1], the EC50 was more than 100 µM. In assay [2], the IC50 was more than 100 µM.
As for `CCN(CC)C(=N)NCCC[C@H](NC(=O)[C@H](Cc1ccccc1)NC(=O)[C@H](CO)NC(=O)[C@H](Cc1ccccc1)NC(=O)CNC(=O)CN)C(=O)N[C@@H](Cc1ccccc1)C(N)=O` (H-GGFSF[X8]F-NH2), in assay [1], the EC50 is more than 100 µM. For the same compound, the IC50 in assay [2] was more than 100 µM.
Take `N=C(NCC[C@H](NC(=O)[C@H](Cc1ccccc1)NC(=O)[C@H](CO)NC(=O)[C@H](Cc1ccccc1)NC(=O)CNC(=O)CN)C(=O)N[C@@H](Cc1ccccc1)C(N)=O)N1CCC1` (H-GGFSF[X9]F-NH2): the EC50 in assay [1] is more than 100 µM. Also, the IC50 in assay [2] is more than 100 µM.
As for `CNC(=N)NCCCC[C@H](NC(=O)[C@H](Cc1ccccc1)NC(=O)[C@H](CO)NC(=O)[C@H](Cc1ccccc1)NC(=O)CNC(=O)CN)C(=O)N[C@@H](Cc1ccccc1)C(N)=O` (H-GGFSF[X10]F-NH2), in assay [1], the EC50 is more than 100 µM. In assay [2], the IC50 was more than 100 µM.
As to `CC(C)CNC(=N)NCCCC[C@H](NC(=O)[C@H](Cc1ccccc1)NC(=O)[C@H](CO)NC(=O)[C@H](Cc1ccccc1)NC(=O)CNC(=O)CN)C(=O)N[C@@H](Cc1ccccc1)C(N)=O` (H-GGFSF[X11]F-NH2), the EC50 in assay [1] came out at 2.75 µM.
As for `CCCNC(=N)NCCCC[C@H](NC(=O)[C@H](Cc1ccccc1)NC(=O)[C@H](CO)NC(=O)[C@H](Cc1ccccc1)NC(=O)CNC(=O)CN)C(=O)N[C@@H](Cc1ccccc1)C(N)=O` (H-GGFSF[X12]F-NH2), in assay [1], the EC50 was more than 100 µM. In assay [2], the IC50 is more than 100 µM.

In general, EC50 refers to the concentration that produces a half-maximal response. For orientation: IC50 means the concentration that gives 50% inhibition.
